Experiment [1] concerns the target T1, D(2) dopamine receptor (Rattus norvegicus, UniProt P61169). As to the kind of experiment: In vitro ability to inhibit the binding of [3H]spiperone to dopamine receptor D2 in rat striatal membranes. The format is cell membranes, Membrane.
The target of experiment [2] is T1, D(2) dopamine receptor. The experiment in a line: Inhibition of [3H]raclopride binding to rat striatal membrane Dopamine receptor D2.
For experiment [3], the system named is Rattus norvegicus. As to the kind of experiment: Dose which blocks the hypothermic effect of apomorphine by 50% against Sprague-Dawley rats when administered intraperitoneally. The format is functional. As to conditions: ip. Summed up: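 Sprague-Dawley rats (n = 6 per group) were pretreated ip with saline or compound 60 min before apomorphine HCl (1 mg/kg sc). Core temperature was taken by rectal probe before dosing, before apomorphine and 15 min after it. Mean changes were expressed as percent of control.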

For experiment [4], the system named is Rattus norvegicus. As to the kind of experiment: Catalepsy interval defined as the time required for both fore limbs to be removed from the bar when administered intraperitoneally. The format is functional. As to conditions: ip. Summed up: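 Rats given test compound ip, then tested on a horizontal bar (1.5 cm diameter, 7 cm above cage floor) at 20, 40, 60, 90, 120 and 240 min after injection. A saline control group was tested the same way. An animal counted as cataleptic if it held ≥ 15 s. The proportion cataleptic at each dose gave dose-response curves, and ED50 came from probit analysis.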

Experiment [5] has as its system Rattus norvegicus. As to the kind of experiment: Evaluated in vitro for antipsychotic activity (hyperactivity) for the block of apomorphine induced response after ip administration 60 min prior to apomorphine (1 mg/kg sc). It counts as functional. Summed up:
(§1)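 Male Sprague-Dawley rats (270–325 g) received compound ip, in saline or in acetic acid plus distilled water, 60 min before apomorphine HCl (1 mg/kg sc, neck). Hyperactivity and stereotypies were scored 5, 20, 40 and 60 min after apomorphine.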

For experiment [6], the system named is Rattus norvegicus. The experiment in a line: Evaluated in vitro for antipsychotic activity (stereotypies) for the block of apomorphine induced response after ip administration 60 min prior to apomorphine (1 mg/kg sc). It counts as functional. Summed up: as §1

Molecules are shown by their SMILES. pIC50, pKi: −log10 of the molar value.

T1 sequence (P61169 whole entry): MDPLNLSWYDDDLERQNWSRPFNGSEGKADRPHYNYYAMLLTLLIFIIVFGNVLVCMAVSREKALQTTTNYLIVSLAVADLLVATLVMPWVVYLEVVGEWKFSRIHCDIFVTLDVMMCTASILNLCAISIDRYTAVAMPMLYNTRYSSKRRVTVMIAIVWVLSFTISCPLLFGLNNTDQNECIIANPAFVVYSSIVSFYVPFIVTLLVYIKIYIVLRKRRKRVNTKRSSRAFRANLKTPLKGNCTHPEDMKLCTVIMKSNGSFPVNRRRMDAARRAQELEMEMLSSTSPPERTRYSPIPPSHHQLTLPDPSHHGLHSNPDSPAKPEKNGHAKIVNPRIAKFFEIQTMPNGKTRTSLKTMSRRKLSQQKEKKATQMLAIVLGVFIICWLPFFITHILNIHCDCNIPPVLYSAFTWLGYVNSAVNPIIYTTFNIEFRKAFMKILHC

What is called pIC50 is −log10 of the IC50, conventionally taken in molar units. A low value points to a high IC50. A word on the pKi: it is −log10 of the Ki, conventionally taken in molar units. Read a high pKi as a low Ki. The compound `CCN1CCC[C@H]1CNC(=O)c1c(O)c(Cl)cc(OC)c1OC` had a pIC50 on D(2) dopamine receptor [1] of 8.77. For the same compound, on D(2) dopamine receptor [2], the pKi is 10.06.

`CCN1CCC[C@H]1CNC(=O)c1c(OC)c(Br)cc(OC)c1OC` had a pIC50 at D(2) dopamine receptor [1] of 5.76.

For orientation: ED50 means the midpoint of the dose-response relation. Read a high ED50 as a need for a large dose. In the case of `CCN1CCC[C@H]1CNC(=O)c1c(O)c(Cl)cc(Cl)c1OC` [RACLOPRIDE], the ED50 stood at 0.2 µmol/kg in the experiment with Rattus norvegicus [3] and 11 µmol/kg with Rattus norvegicus [4].

The compound `CCN1CCC[C@H]1CNC(=O)c1c(O)c(Br)cc(O)c1OC` gave a pIC50 on D(2) dopamine receptor [1] of 8.72.

Compound `CCN1CCC[C@@H]1CNC(=O)c1c(O)c(OC)cc(Br)c1OC` had a pIC50 at D(2) dopamine receptor [1] of 5.21.

`CCc1cc(OC)c(OC)c(C(=O)NC[C@@H]2CCCN2CC)c1O` gave a pIC50 at D(2) dopamine receptor [1] of 9.11. This compound showed a pKi on D(2) dopamine receptor [2] of 10.48.

Regarding `C=CCN1CCC[C@H]1CNC(=O)c1c(O)c(OC)cc(Br)c1OC`, on D(2) dopamine receptor [1], the pIC50 is 7.36.

Turning to `O=C(CCCN1CCC(O)(c2ccc(Cl)cc2)CC1)c1ccc(F)cc1` [HALOPERIDOL], the median effective dose (ED50) in the experiment with Rattus norvegicus [5] turned out to be 0.37 µmol/kg; in the experiment with Rattus norvegicus [3] it was 0.35 µmol/kg; with Rattus norvegicus [4], 0.9 µmol/kg; in the experiment with Rattus norvegicus [6], 0.27 µmol/kg.

Consider `CCN1CCC[C@H]1CNC(=O)c1c(O)c(OC)cc(Cl)c1OC`, for which the pIC50 at D(2) dopamine receptor [1] was 7.15.

`CCN1CCC[C@@H]1CNC(=O)c1c(O)c(Br)cc(OC)c1OC`: the pIC50 at D(2) dopamine receptor [1] is 7.10. In addition, the values for the ED50 with Rattus norvegicus [5] and in the experiment on Rattus norvegicus [6] were 12.6 µmol/kg and 5.3 µmol/kg, respectively. On D(2) dopamine receptor [2], this compound had a pKi of 8.18.

`CCN1CCC[C@H]1CNC(=O)c1c(O)ccc(O)c1OC` gave a pIC50 at D(2) dopamine receptor [1] of 7.25.

On D(2) dopamine receptor [2], `CCCc1cc(OC)c(OC)c(C(=O)NC[C@@H]2CCCN2CC)c1O.O=C(O)/C(O)=C(\O)C(=O)O` gave a pKi of 10.64.

The compound `CCN1CCC[C@H]1CNC(=O)c1c(OC)c(Cl)cc(OC)c1OC` gave a negative logarithm of the IC50 (pIC50) on D(2) dopamine receptor [1] of 6.38.

In the case of `CCN1CCC[C@H]1CNC(=O)c1c(O)c(Br)cc(OC)c1OC`, the ED50 in the experiment on Rattus norvegicus [3] amounted to 0.005 µmol/kg; with Rattus norvegicus [4], 0.14 µmol/kg. Further, at D(2) dopamine receptor [2], the pKi is 10.19.

In turn, `CCN1CCC[C@H]1CNC(=O)c1c(O)c(Br)cc(N)c1OC` had a pIC50 at D(2) dopamine receptor [1] of 7.48.

For the compound `CCc1cc(OC)c(O)c(C(=O)NC[C@@H]2CCCN2CC)c1OC`, the pIC50 on D(2) dopamine receptor [1] is 7.72.

`CCCc1cc(OC)c(OC)c(C(=O)NC[C@@H]2CCCN2CC)c1OC` gave a negative logarithm of the IC50 (pIC50) on D(2) dopamine receptor [1] of 5.53.

The compound `CCN1CCC[C@H]1CNC(=O)c1c(O)ccc(OC)c1OC` showed a pKi at D(2) dopamine receptor [2] of 9.12.

In turn, `CCN1CCC[C@H]1CNC(=O)c1c(OC)ccc(OC)c1O` had a pIC50 at D(2) dopamine receptor [1] of 6.69.

At D(2) dopamine receptor [1], `CCN1CCC[C@H]1CNC(=O)c1c(O)c(OC)cc(Br)c1OC` gave a pIC50 of 7.17. Further, the median effective dose (ED50) was 1.3 µmol/kg in the experiment with Rattus norvegicus [5] and 12 µmol/kg in the experiment on Rattus norvegicus [6]. This compound also showed a pKi at D(2) dopamine receptor [2] of 8.08.

In the case of `CCc1cc(OC)c(OC)c(C(=O)NC[C@@H]2CCCN2CC)c1OC`, the pIC50 on D(2) dopamine receptor [1] is 6.09.

With `CCN1CCC[C@H]1CNC(=O)c1c(N)c(Br)cc(OC)c1OC`, the pIC50 at D(2) dopamine receptor [1] is 7.68.

Take `CCN1CCC[C@H]1CNC(=O)c1cc(S(N)(=O)=O)ccc1OC` [LEVOSULPIRIDE]: the ED50 in the experiment with Rattus norvegicus [5] is 55 µmol/kg; in the experiment on Rattus norvegicus [3], 8 µmol/kg; in the experiment on Rattus norvegicus [4] it was 280 µmol/kg; in the experiment with Rattus norvegicus [6], 290 µmol/kg.

On to `CCc1cc(Cl)c(OC)c(C(=O)NC[C@@H]2CCCN2CC)c1O` [ETICLOPRIDE], for which the ED50 in the experiment on Rattus norvegicus [5] is 0.015 µmol/kg; in the experiment on Rattus norvegicus [3] it was 0.09 µmol/kg; in the experiment on Rattus norvegicus [4], 0.74 µmol/kg; in the experiment on Rattus norvegicus [6] it was 0.19 µmol/kg.

Source of the values: ChEMBL document CHEMBL1125080, “Potential antipsychotic agents 5. Synthesis and antidopaminergic properties of substituted 5,6-dimethoxysalicylamides and related compounds” (J Med Chem, 1990).
